Screens as filed in PubChem BioAssay.
Apaf1 activ: activators of human Apaf-1 apoptosome. O14727. Apaf-1 apoptosome caspase-3 activation, DEVD-Rh110 fluorescence; active compounds read low. activity change, negative = activation, % at 20 µM. 330,000 tested, 0.31% active. AID 489031;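 active means activity change at or below -40% at 20 µM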
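system = biochemical Apaf-1 apoptosome reconstitution | buffer or medium = 20 mM HEPES pH 7.5 with CHAPS, BSA | also added = dATP and cytochrome c as apoptosome triggers, (Z-DEVD)2-Rh110 substrate | incubation = 30 min compound preincubation and 50 min reaction, both room temperature | measured by = fluorescence, 540 nm emission, 480 nm excitation | read-out basis = Caspase-3 cleavage activity downstream of Apaf-1 activation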
Rh110 act interf: interferes with Rh110 fluorescence, flagging false Apaf-1 activators; shares compounds with Apaf1 activ; Rh110 fluorescence interference, quenched caspase reaction, Ex480/Em540; fluorescence interference (activity change), % at 20 µM, hits read low; 980 tested, under 10 active;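 active means mean activity change at or below -40% when tested at 20 µM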
Apaf-1 act conf2: Apaf-1 (human) activation, single-dose confirmed; shares compounds with Apaf1 activ; reconstituted apoptosome caspase-3 activity, DEVD-Rh110 fluorescence; active compounds read low; activity change, negative = activation, % at 20 µM; 980 tested, 5% active;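 active means mean activity change at or below -40%, meaning activation of 40% or more, at 20 µM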
Fluor interf act: shows fluorescence interference in the Apaf-1 activator assay format; shares compounds with Apaf1 activ; fluorescence interference counterscreen; EC50, µM; 55 tested, under 10 active; AID 588592; call rule not given here
Numbers without * were called inactive; . = no result shown. Only a sample is shown.

SMILES | Apaf1 activ | Rh110 act interf | Apaf-1 act conf2 | others
O=c1[nH]c(C(F)(F)F)nc2ccccc12 | -112* | 0 | 12
O=[N+]([O-])c1cc2c(cc1C=Nc1ccccc1)OCO2 | 48 | . | .
CCOC(=O)c1nn(-c2ccc(C)c(C)c2)c(=O)c2c(N)scc12 | 56 | . | .
Cc1ccc2cc(C(c3nnnn3CC3CCCO3)N3CCc4ccccc4C3)c(=O)[nH]c2c1 (configuration not stated) | 87 | . | .
O=C(c1ccccc1)N1CCCC(c2ccc(Cl)cc2)=N1 | -41* | 19 | 15
CCOC(=O)c1cnc2ccc(C)cc2c1Nc1ccc(N2CCOCC2)cc1 | 41 | . | .
CC1=[N+](C)c2ccc3ccccc3c2C1(C)C | 42 | . | .
C#CCOCCOCCOCCNc1nc(N2CCOCC2)nc(N2CCN(C(=O)CCCCCCCCCCNC(=O)[C@H](CO)n3cc(CCCCCN)nn3)CC2)n1 | 44 | . | .
